The source made the active and inactive calls. No cut-off for these calls is given here. Some results are limits rather than exact numbers.

The record followed here is ChEMBL document CHEMBL4382285, “Discovery of Novel Retigabine Derivatives as Potent KCNQ4 and KCNQ5 Channel Agonists with Improved Specificity” (ACS Med Chem Lett, 2019).

Common to all, as to assay type: cell-based
Data set [1] has as its target Potassium voltage-gated channel subfamily KQT member 2 (Rattus norvegicus) (UniProt O88943). Nature of the data set: Activity at rat KCNQ2 expressed in CHOK1 cells assessed as ratio of amplitude of outward current in presence of test compound to amplitude of outward current in absence of test compound at 10 uM at -10 mV by whole cell patch clamp assay. The procedure, abridged: (§1)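 CHO-K1 cells expressing the channel, whole-cell voltage clamp, compound at 10 μM. Read-out is the outward current ratio I/I0 with and without compound, taken at −10 mV. I/I0 > 1 counts as activation and < 1 as inhibition. More than four cells per compound.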
(In general: In patch-clamp work, channel activity is measured electrically.)

The target in data set [2] is T1, Potassium voltage-gated channel subfamily KQT member 4 (Homo sapiens) (UniProt P56696).
T1 sequence (whole entry): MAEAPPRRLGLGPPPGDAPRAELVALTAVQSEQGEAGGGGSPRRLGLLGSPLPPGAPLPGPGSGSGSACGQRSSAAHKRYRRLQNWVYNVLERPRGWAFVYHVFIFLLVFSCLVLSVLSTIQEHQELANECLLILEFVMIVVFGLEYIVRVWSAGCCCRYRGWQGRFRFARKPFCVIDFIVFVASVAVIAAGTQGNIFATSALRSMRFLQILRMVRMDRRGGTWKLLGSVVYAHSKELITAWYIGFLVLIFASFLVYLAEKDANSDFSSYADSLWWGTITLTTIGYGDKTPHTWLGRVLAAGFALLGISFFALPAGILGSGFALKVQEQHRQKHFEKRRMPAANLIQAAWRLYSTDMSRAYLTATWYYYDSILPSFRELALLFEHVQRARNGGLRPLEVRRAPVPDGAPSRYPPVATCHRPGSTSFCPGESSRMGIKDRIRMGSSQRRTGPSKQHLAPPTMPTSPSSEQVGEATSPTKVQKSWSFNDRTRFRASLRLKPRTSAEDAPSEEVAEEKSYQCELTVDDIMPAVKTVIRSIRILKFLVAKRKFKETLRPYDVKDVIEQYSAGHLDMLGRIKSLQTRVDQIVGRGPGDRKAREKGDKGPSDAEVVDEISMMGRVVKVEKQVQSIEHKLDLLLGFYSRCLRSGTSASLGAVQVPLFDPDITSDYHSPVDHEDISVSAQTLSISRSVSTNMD
Nature of the data set: Activity at human KCNQ4 expressed in CHOK1 cells assessed as ratio of amplitude of outward current in presence of test compound to amplitude of outward current in absence of test compound at 10 uM at -10 mV by whole cell patch clamp assay. In outline: as §1

Data set [3] addresses T2, Potassium voltage-gated channel subfamily KQT member 5 (Homo sapiens, UniProt Q9NR82). Nature of the data set: Activity at human KCNQ5 expressed in CHOK1 cells assessed as ratio of amplitude of outward current in presence of test compound to amplitude of outward current in absence of test compound at 10 uM at -10 mV by whole cell patch clamp assay. The procedure, abridged: as §1

Data set [4] addresses T3, Potassium voltage-gated channel subfamily KQT member 4 (Homo sapiens, UniProt P56696).
T3 sequence (P56696 whole entry): T1 sequence (whole entry)
Briefly: Agonist activity at human KCNQ4 expressed in CHOK1 cells by whole cell patch clamp assay. The procedure, abridged: (§2)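 Concentration–response by whole-cell voltage clamp in CHO-K1 cells transiently expressing the homomeric channel. EC50 and Hill coefficient come from fitting outward currents recorded across the tested concentrations.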

Data set [5] has as its target T2, Potassium voltage-gated channel subfamily KQT member 5. Nature of the data set: Agonist activity at human KCNQ5 expressed in CHOK1 cells by whole cell patch clamp assay. In outline:
as §2

Data set [6] concerns the target T4, Potassium voltage-gated channel subfamily KQT member 2 (Rattus norvegicus, UniProt O88943). Nature of the data set: Agonist activity at rat KCNQ2 expressed in CHOK1 cells by whole cell patch clamp assay. The procedure, abridged:
as §2

Data set [7] addresses T5, Potassium voltage-gated channel subfamily KQT member 3 (Rattus norvegicus, UniProt O88944).
T5 sequence (O88944 whole entry): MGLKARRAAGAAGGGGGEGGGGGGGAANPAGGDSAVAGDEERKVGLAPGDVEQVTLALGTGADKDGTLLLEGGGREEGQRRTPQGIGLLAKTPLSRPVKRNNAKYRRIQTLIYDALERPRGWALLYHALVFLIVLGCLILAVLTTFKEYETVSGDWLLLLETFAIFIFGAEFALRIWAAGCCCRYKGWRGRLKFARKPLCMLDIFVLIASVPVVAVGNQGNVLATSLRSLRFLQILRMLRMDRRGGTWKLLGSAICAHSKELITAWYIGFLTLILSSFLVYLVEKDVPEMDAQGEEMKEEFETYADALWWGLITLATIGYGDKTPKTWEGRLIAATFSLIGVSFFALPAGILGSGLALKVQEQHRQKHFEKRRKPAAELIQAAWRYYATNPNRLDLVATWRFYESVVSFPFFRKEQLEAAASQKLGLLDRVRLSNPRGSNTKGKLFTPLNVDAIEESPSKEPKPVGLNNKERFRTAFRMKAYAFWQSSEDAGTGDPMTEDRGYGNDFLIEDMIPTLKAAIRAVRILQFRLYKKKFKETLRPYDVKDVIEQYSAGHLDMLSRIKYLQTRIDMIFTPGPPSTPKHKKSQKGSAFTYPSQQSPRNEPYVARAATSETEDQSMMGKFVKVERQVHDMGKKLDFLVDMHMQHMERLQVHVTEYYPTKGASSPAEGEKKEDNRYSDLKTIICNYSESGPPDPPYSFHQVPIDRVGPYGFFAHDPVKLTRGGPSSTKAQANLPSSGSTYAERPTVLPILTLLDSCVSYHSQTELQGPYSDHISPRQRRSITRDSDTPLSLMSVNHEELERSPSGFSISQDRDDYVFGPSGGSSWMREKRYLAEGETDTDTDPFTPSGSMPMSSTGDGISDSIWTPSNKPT
Nature of the data set: Agonist activity at rat KCNQ3 expressed in CHOK1 cells assessed as increase in amplitude of outward current at 10 uM by whole cell patch clamp assay relative to control. The procedure, abridged:
(§3)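 Individual KCNQ subtypes and KCNQ2/3 heteromers transfected into CHO cells, whole-cell recording before and after 10 μM compound. Cells held at −80 mV, stepped from −90 to +60 mV in 10 mV increments for 1500 ms, then to −120 mV for 500 ms. Currents compared at −10 and +60 mV.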

The target in data set [8] is Voltage-gated potassium channel, KQT; KCNQ2(Kv7.2)/KCNQ3(Kv7.3) (Homo sapiens, UniProt O43526+O43525). Briefly: Agonist activity at KCNQ2/KCNQ3 (unknown origin) expressed in CHOK1 cells assessed as increase in amplitude of outward current at 10 uM by whole cell patch clamp assay relative to control. In outline: as §3
Voltage-gated potassium channel, KQT; KCNQ2(Kv7.2)/KCNQ3(Kv7.3), sequence (O43526 whole entry): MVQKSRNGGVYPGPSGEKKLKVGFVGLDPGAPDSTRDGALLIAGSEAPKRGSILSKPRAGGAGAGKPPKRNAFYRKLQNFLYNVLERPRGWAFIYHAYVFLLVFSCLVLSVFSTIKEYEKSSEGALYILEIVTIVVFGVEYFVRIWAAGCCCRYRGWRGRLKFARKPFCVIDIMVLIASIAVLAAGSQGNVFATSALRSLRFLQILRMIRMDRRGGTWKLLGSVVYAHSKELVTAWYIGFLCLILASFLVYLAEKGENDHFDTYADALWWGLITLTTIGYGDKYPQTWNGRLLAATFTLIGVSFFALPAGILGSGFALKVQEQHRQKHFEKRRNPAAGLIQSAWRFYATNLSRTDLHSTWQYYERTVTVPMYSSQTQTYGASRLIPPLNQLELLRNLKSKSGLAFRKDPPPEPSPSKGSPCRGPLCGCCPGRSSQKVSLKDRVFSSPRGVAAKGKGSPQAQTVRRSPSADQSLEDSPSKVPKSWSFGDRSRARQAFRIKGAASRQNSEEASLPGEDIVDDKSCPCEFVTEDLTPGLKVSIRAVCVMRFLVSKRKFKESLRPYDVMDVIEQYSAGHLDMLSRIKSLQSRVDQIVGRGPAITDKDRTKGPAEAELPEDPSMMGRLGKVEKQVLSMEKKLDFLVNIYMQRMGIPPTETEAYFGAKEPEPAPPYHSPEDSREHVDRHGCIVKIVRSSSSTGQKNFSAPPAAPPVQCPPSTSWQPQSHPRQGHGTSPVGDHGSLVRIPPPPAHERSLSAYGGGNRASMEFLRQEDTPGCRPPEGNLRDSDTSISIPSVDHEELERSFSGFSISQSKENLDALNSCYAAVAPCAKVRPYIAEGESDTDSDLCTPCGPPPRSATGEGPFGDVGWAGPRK
Voltage-gated potassium channel, KQT; KCNQ2(Kv7.2)/KCNQ3(Kv7.3), sequence (O43525 whole entry): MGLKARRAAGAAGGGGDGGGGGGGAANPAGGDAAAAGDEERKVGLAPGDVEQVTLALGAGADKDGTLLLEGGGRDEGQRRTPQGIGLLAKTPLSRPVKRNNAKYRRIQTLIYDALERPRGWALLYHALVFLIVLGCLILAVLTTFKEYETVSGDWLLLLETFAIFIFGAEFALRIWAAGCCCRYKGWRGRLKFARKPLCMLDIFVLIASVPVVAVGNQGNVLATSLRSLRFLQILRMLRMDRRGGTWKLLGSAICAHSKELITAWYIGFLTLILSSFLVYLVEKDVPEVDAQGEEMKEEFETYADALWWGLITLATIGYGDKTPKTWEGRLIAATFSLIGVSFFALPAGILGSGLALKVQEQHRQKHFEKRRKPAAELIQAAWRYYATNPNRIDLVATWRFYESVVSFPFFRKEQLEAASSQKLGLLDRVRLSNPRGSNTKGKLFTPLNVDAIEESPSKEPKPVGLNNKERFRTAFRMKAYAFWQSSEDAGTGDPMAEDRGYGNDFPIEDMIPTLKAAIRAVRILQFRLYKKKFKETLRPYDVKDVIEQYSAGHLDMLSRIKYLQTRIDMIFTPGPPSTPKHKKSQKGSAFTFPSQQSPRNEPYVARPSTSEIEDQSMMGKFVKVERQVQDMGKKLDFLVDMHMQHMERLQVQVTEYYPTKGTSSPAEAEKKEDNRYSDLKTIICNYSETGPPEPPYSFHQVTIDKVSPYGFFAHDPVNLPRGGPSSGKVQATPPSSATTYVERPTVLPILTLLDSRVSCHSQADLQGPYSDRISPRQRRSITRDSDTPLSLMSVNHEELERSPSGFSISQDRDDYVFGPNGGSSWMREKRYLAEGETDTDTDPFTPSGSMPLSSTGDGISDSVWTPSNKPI
For data set [9], the target named is T4, Potassium voltage-gated channel subfamily KQT member 2. Nature of the data set: Activation of rat homomeric KCNQ2 expressed in CHOK1 cells assessed as outward current amplitude up to 30 uM by whole cell patch clamp assay. In outline:
(§4)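 Homomeric KCNQ2 in CHO-K1 cells, whole-cell voltage clamp, compound applied over 1–30 μM. Change in outward current amplitude was read against the pre-drug current, including at 30 μM.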

Data set [10] addresses Potassium voltage-gated channel subfamily KQT member 2 (Rattus norvegicus) (UniProt O88943). Nature of the data set: Inhibition of rat homomeric KCNQ2 expressed in CHOK1 cells assessed as effect on outward current amplitude at 30 uM by whole cell patch clamp assay. The procedure, abridged:
as §4

Data set [11] shares this target. Briefly: Effect on voltage-dependent activation of rat KCNQ2 expressed in CHOK1 cells assessed as negative shift in current activation curve at 10 uM by whole cell patch clamp assay.
Data set [12] has as its target T1, Potassium voltage-gated channel subfamily KQT member 4 (Homo sapiens). Briefly: Effect on voltage-dependent activation of human KCNQ4 expressed in CHOK1 cells assessed as negative shift in current activation curve at 10 uM by whole cell patch clamp assay.
Data set [13] concerns the target Potassium voltage-gated channel subfamily KQT member 2 (Rattus norvegicus) (UniProt O88943). Nature of the data set: Channel opening activity at rat KCNQ2 expressed in CHOK1 cells at 10 uM at -60 mV by whole cell patch clamp assay.
The target in data set [14] is T1, Potassium voltage-gated channel subfamily KQT member 4 (Homo sapiens). Briefly: Channel opening activity at human KCNQ4 expressed in CHOK1 cells at 10 uM at -60 mV by whole cell patch clamp assay.

Potassium voltage-gated channel subfamily KQT member 2 (Rattus norvegicus), sequence (O88943 whole entry): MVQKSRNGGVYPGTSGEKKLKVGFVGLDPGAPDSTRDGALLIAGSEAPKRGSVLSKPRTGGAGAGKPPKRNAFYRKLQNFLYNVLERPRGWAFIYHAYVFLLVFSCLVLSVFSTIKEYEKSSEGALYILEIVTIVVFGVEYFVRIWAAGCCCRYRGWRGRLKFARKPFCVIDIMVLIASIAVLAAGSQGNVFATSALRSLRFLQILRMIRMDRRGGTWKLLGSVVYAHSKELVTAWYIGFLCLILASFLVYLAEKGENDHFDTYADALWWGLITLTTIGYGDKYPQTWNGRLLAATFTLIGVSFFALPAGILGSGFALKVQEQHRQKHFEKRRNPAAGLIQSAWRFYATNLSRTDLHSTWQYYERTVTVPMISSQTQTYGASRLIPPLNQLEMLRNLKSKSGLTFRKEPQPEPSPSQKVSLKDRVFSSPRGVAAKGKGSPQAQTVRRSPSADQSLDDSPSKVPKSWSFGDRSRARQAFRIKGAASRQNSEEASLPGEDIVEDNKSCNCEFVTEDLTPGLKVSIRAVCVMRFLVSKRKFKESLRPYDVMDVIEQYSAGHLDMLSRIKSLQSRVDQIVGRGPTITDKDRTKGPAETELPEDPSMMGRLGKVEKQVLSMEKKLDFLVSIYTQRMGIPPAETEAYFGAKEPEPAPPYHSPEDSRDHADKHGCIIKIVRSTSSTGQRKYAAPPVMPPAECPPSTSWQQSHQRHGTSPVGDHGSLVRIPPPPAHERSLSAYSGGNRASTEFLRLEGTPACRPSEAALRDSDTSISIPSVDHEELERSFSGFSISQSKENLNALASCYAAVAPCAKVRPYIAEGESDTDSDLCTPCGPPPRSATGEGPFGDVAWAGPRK
T2 sequence (Q9NR82 whole entry): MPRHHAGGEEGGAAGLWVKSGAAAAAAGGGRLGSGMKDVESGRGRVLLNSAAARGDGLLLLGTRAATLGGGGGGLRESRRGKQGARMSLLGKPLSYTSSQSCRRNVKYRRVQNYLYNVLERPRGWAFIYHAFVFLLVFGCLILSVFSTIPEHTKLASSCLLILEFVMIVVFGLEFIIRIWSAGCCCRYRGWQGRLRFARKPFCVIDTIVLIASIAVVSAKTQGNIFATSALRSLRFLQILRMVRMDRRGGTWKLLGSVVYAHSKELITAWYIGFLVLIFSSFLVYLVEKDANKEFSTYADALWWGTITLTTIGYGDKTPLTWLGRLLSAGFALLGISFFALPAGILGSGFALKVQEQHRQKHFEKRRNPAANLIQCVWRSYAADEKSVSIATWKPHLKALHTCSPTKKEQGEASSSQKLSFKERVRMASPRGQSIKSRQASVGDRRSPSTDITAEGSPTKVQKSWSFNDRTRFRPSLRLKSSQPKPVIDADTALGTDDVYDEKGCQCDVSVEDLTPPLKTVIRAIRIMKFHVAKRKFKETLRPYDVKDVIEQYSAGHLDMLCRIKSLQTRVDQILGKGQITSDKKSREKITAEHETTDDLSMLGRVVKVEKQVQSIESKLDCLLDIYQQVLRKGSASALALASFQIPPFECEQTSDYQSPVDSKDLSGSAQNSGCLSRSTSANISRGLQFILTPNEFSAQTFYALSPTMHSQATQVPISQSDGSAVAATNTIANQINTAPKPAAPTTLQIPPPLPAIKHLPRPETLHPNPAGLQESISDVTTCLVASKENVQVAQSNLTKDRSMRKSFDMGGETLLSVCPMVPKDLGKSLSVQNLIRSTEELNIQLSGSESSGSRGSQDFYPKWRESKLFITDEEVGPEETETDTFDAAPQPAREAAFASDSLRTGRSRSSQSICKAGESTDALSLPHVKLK
T4 sequence (O88943 whole entry): as the sequence (O88943 whole entry) above

On to `C#CCN(Cc1ccc(F)cc1)c1ccc(NC(=O)OCC)c(NC(=O)OC(C)(C)C)c1`, for which the Ratio in [1] was found to be 1.16; in [2] it was 6.37; in data set [3], 4.58. Moreover, the EC50 (in general, the concentration that produces a half-maximal response) in [4] was 0.78 µM; in data set [5], 1.68 µM; in data set [6], greater than 30 µM. Further, the “fold change (FC)” value in data set [7] and in [8] was 1.5 in each case. Also, the Activity entry in [9] is given as “Not Active”. In addition, in [10], the inhibition result is “Active”. For the same compound, the outcome in [11], in [12], in data set [13] and in data set [14] was inactive.
